Screens deposited in PubChem BioAssay by Broad Institute.
Wnt bcat act: activates Wnt/beta-catenin signaling in a reporter cell assay; activator, plate reader; activation, % at 9.35 µM; hit rate 1.2% among 300,000; AID 743398; in the data active = activation above about 30%, passing the limit was not always enough; inconclusive = no clear call, values can overlap the other calls;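 also: 0% = neutral control wells and 100% = positive control wells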
SR-BI DiI-HDL act: activators of SR-BI mediated HDL lipid uptake | CHO ldlA[mSR-BI] cells, DiI-HDL uptake fluorescence, 3 h; 100 = double the neutral-control signal | activation, % at 12.5 µM | hit rate 0.096% among 320,000;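 active = mean replicate activation of at least 60% and every replicate at or above 60%; inconclusive = mean or all-replicate condition met, but not both; inactive = mean below 60% and not all replicates reaching 60%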;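 also: 0% = median plate neutral-control signal and 100% = twice that signal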
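Material – SR-BI-overexpressing, LDLR-lacking CHO cells · Medium – BSA-supplemented, HEPES-buffered Ham's F12, pH 7.4 · Doses – single concentration · Times – compound with DiI-HDL co-incubation, 3 h at 37 °C · Measured by – bottom-read fluorescence, 550/595 nm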
HSF1 activator: increases HSF-1 driven luciferase reporter signal; NIH3T3-HGL HSF-1 luciferase reporter, MG132, 8 h; 100% = twice DMSO control signal; hit rate 1.7% among 300,000; AID 504408; activation, % at 9 µM;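 active = mean replicate activation of at least 50% with a set share of replicates each reaching 50%; inconclusive = only one of those two conditions met; inactive = mean below 50% and too few replicates reaching it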;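 also: 0% = median of the neutral control wells and 100% = twice that signal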
MITF TRPM1 HTS: activators of MITF-driven TRPM1 promoter activity in SK-MEL-5 cells | SK-MEL-5 TRPM1-promoter luciferase, 24 h; % of positive control, neutral wells = 0 | activation, % at 12.5 µM | hit rate 0.75% among 300,000 | AID 588334;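 active = mean activation of at least 80% with every replicate also reaching 80%; inconclusive = mean reaches 80% but some replicate falls short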;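 also: 0% = neutral control wells and 100% = parthenolide positive control wells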
SR-BI HDL uptake: mouse SR-BI HDL lipid transfer inhibition; inhibition, % at 12.5 µM; AID 488896; hit rate 0.96% among 320,000; Q61009; ldlA[mSR-BI] CHO cells, DiI-HDL uptake fluorescence, 3 h;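 active = mean replicate inhibition of at least 70% and a set share of replicates each scoring 70 or more; inconclusive = meets just one of the two criteria; inactive = fails both criteria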;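 also: 0% = median of neutral control wells and 100% = median of positive control wells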
Target sequence (Q61009 whole entry, looked up): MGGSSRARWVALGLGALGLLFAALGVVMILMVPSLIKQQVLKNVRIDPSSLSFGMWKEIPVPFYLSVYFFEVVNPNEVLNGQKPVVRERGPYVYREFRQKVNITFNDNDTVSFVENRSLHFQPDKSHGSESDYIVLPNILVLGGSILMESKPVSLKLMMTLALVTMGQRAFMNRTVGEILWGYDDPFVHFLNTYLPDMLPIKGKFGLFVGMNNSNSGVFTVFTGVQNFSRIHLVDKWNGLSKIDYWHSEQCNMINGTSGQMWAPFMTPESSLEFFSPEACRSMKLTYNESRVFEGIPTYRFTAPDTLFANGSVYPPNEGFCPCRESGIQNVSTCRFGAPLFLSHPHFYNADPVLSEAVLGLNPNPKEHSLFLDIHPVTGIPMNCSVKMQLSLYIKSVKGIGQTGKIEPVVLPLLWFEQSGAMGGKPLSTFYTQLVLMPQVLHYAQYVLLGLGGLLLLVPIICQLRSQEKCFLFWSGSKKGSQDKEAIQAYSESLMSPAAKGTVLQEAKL
Active calls of the source: *; ? = inconclusive; · = not tested or not shown. Hits are enriched below; roughly 3.6% of the tested compounds scored in any of these assays.

SMILES | Wnt bcat act | SR-BI DiI-HDL act | HSF1 activator | MITF TRPM1 HTS | SR-BI HDL uptake
CN(C)S(=O)(=O)c1cccc(-c2nnc(-c3ccccc3)o2)c1 | 0 | -20 | 38 | 86* | 20
COCCn1c(=NC(=O)c2ccc(S(=O)(=O)N3CCc4ccccc4C3)cc2)sc2cc(OC)ccc21 | -6 | -72 | 10 | -11 | 72*
O=C(Nc1ccccc1O)c1ccc(NC(=O)C2CC2)cc1 | 68* | -28 | 20 | 49 | 28
CCCCOc1ccc(CSc2n[nH]c(C)n2)cc1 | · | 11 | 30 | 93* | -11
COc1cc(CCNC(=O)CCCn2c(=O)c3cccn3c3cccnc32)cc(OC)c1OC | 2 | -28 | -3 | 1 | 28
N#Cc1nc(-c2ccc(OCc3ccc(Cl)cc3)cc2)oc1N1CCC(C(N)=O)CC1 | -2 | -28 | 6 | 12 | 28
Cc1ccc2sc(N(CCCN(C)C)C(=O)CCS(=O)(=O)c3ccccc3)nc2c1C | -9 | 34 | 111* | -29 | -34
COc1cc(-c2nnc(-c3cc(-c4ccccc4)nc4ccccc34)o2)cc(OC)c1OC | 2 | -72 | · | 1 | ?
C/C(=N\NC(=O)c1csc(C)c1C)c1ccco1 | 28 | -1 | 63* | 17 | 1
O=C1c2ccccc2C(=O)c2c(Nc3ccc(CCO)cc3)ccc(O)c21 | 3 | -93 | -17 | -16 | 93*
COc1cc(NC(=O)Nc2nc(C(N)CCc3ccccc3)cs2)cc(OC)c1OC (stereo not given) | 11 | · | · | · | ·
COc1cccc(N2CCN(C(=O)CN3C(=O)NC4(CCCC4)C3=O)CC2)c1 | -2 | -12 | 14 | -9 | 12
N/C(=N\OC(=O)c1ccccc1)c1ccncc1 | 0 | 12 | -41 | 1 | -12
O=[N+]([O-])c1ccccc1N=Nc1c(O)[nH]c2ccc(F)cc12 | 31* | 0 | · | 25 | 0
CCCSc1nnc2n(-c3ccccc3OC)c(=O)c3c4c(sc3n12)CCC4 | · | 5 | 59* | 5 | -5
CCS(=O)(=O)N1CCN(C(=O)c2ccc3nc(C)c(N(C)C(=O)CCc4ccccc4)n3c2)CC1 | 0 | · | · | · | ·
COc1ccc(-c2cc3ccccc3s2)cc1[C@H]1[C@H]2C=CC[C@@H](C)[C@@H]2C(=O)N1Cc1ccccc1 | 37* | · | 3 | 66 | ·
C/C(N)=C(/C#N)C(=O)CSc1nnc(Nc2ccccc2C)s1 | · | 0 | 71* | 3 | 0
COc1cccc(-c2cnc(C(O)c3cccc(F)c3)[nH]2)c1 (stereo not given) | 0 | · | · | · | ·
CC(=O)O[C@H]1CC[C@]2(C)C3CC[C@]4(C)[C@@H]([C@H](C)/C=C/[C@H](C)C(C)C)CC[C@H]4[C@@]34C=C[C@]2(C1)N(C(=O)c1ccccc1)O4 (stereo not given in full) | -2 | · | · | · | ·
CC(C)CNc1cccc2c1S(=O)(=O)N[C@@H](C)CO2 | 0 | · | · | · | ·
COc1cc2sc3ccc(-c4ccc5[nH]ccc5c4)cc3c(=O)c2cc1OC | 12 | -75 | 0 | 130* | 75*
CCN(CC)c1ccc(NC(=O)/C=C/c2cc(Br)ccc2OC)cc1 | · | -80 | 20 | 0 | 80*
Cc1ccccc1NC(=O)CSc1nc(Nc2ccccc2)nc(N2CCOCC2)n1 | · | -81 | 74* | 17 | 81*
CCN(c1ccccc1)S(=O)(=O)c1nnc(NC(=O)c2ccccc2OC)s1 | -2 | 7 | 8 | · | -7
SMILES | Wnt bcat act | SR-BI DiI-HDL act | HSF1 activator | MITF TRPM1 HTS | SR-BI HDL uptake
Cc1ccc(NC(=O)c2ccc(OC(=O)COc3ccc(Cl)cc3C)cc2)cc1 | -2 | -10 | 59* | ? | 10
COc1ccc(/C(N)=N/OC(=O)C2CCCCC2)cc1OC | 26 | -8 | 46 | 88* | 8
O=C(O)/C=C/C(=O)Nc1ccccc1C(=O)OCC(=O)c1ccc2c(c1)OCCO2 | 32* | 13 | · | 15 | -13
COC(=O)c1ccc(-c2ccc(F)cc2)nc1C | 28 | -20 | ? | 105* | 20
CC(C)(C)C(=O)/C=c1\[nH]c(=O)/c(=C\c2ccc(F)cc2)s1 | · | -21 | 1 | 10 | 21
FC(F)(F)Oc1ccccc1C(c1nnnn1-c1ccc2c(c1)OCCO2)N1CCN(C/C=C/c2ccccc2)CC1 (stereo not given) | -3 | · | · | · | ·
COc1ccc(NC(=O)Nc2ccc3oc(C)nc3c2)cc1 | 40* | 7 | 40 | 44 | -7
COc1ccc(-c2ccc(C(=O)C3CC3)cc2)cc1 | 27 | -23 | 39 | 107* | 23
COc1ccc(COc2cc(-c3cccc(OC)c3)nc3ccc(NC(=O)c4ccc(OC)cc4)cc23)cc1 | -24 | -73 | -27 | -10 | 73*
CCCc1nc2ccc(Br)cn2c1Cc1cccc(Cl)c1 | 1 | · | · | · | ·
COc1ccc(C2c3ccc(O)cc3Oc3ncn(CCCO)c(=N)c32)cc1 (stereo not given) | -4 | 22 | 51* | 6 | -22
O/N=C/c1cc(Br)ccc1OCc1ccc(F)cc1 | · | -7 | 42 | 26 | 7
Cc1cc(NC(=O)c2ccc(Br)o2)ccc1NC(=O)c1ccco1 | 5 | -7 | 16 | 23 | 7
CCOc1ccc(/C=C/C(=O)c2ccccc2)cc1OC | 76* | -3 | 63* | 44 | 3
CCOC(=O)c1sc(NC(=O)CSc2nncs2)c(C(=O)OCC)c1C | 20 | -12 | 56* | 18 | 12
CN(C)Cc1c(OC(=O)c2ccc(N)cc2)ccc2ccccc12 | -8 | 14 | · | 1 | -14
O=C(CN1CCN(C(=O)C2CCN(C(=O)/C=C/c3ccccc3)CC2)CC1)Nc1ccccc1Cl | 12 | 6 | · | 1 | -6
O=C1O[C@@H](c2ccccc2)C[C@@H](O)C(=O)CCc2ccccc21 | -2 | · | · | · | ·
c1ccc(-c2ccc(-c3nc(-c4cccnc4)no3)cc2)cc1 | ? | 7 | 40 | 48 | -7
CC(=O)Oc1ccc2occ(C(=O)c3cccs3)c2c1 | 80* | 11 | 44 | 56 | -11
Cc1ccc(Oc2nnc(-c3ccc(C)cc3)c3ccccc23)cc1 | 11 | -29 | 33 | 24 | 29
COc1ccc(S(=O)(=O)N(C)C[C@@H]2OCCCC[C@H](C)Oc3ccc(NC(=O)Nc4ccc(C(F)(F)F)cc4)cc3C(=O)N([C@H](C)CO)C[C@H]2C)cc1 | -8 | · | · | · | ·
Cn1c(=O)c2c(ncn2CC(=O)OCC(=O)NCc2ccccc2Cl)n(C)c1=O | 36* | 12 | · | 1 | -12
CC(=O)c1cccc(-c2ccnc3c2CC(C(=O)Nc2cccc(Oc4ccccc4)c2)O3)c1 (stereo not given) | -4 | · | · | · | ·
COc1cc(/C=N/NC(=O)c2ccncc2)ccc1OC(=O)c1cc(OC)c(OC)c(OC)c1 | 0 | -77 | 35 | 4 | 77*
SMILES | Wnt bcat act | SR-BI DiI-HDL act | HSF1 activator | MITF TRPM1 HTS | SR-BI HDL uptake
CCCCN(C(=O)c1ccccc1Cl)C(CC(C)C)c1nc2ccccc2[nH]1 (stereo not given) | -1 | · | · | · | ·
COc1cc(C(=O)NCC2CCCCC2)ccc1OCc1c(C)noc1C | 1 | -37 | · | 8 | 37
Cc1ncc(CO)c(/C=N/NC(=O)c2cc3c(s2)CCCC3)c1O | -3 | -104 | -8 | -42 | 104*
COc1ccc(C#Cc2cccc(-c3nc(C(=O)N4CCN(C)CC4)cc4c3[C@H](CCO)N(S(=O)C(C)(C)C)C4)c2)cc1OC (stereo not given in full) | -3 | · | · | · | ·
O=c1c2ccccc2c2ccccc2c(=O)n1Nc1ccccc1 | 1 | · | · | · | ·
COc1ccc(-c2cc(CCCC(=O)NCCc3ccc(OC)cc3OC)no2)cc1 | · | -58 | 62* | -5 | 58
